Shown are actives, neighbours in structure and some others; about 3.1% of the full set was active somewhere.
FN deposition inh – inhibitors of fibronectin matrix deposition, primary screen, AH1F cells, Alexa488-fibronectin fluorescence, plate reader; AH1F fibroblasts, overnight; inhibition, % at 12.6 µM; 350,000 compounds, 0.086% hits; AID 743247, 2014;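 active means mean inhibition across replicates of 30% or more, regardless of how many single replicates reach that level; inconclusive means mean under 30% yet at least half of replicates reach 30%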
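Assay system: AH1F fibroblast monolayer, labelled fibronectin deposition. Amount: 10000 cells per well. Also added: labelled fibronectin 24 nM. Compound: single-point pinned compound. Incubation: cell attachment 1 h, compound and FN exposure overnight. Detection: fluorescence after three HBSS washes, excitation 485 nm, emission 525 nm. Read-out: inhibition of fibronectin deposition signal.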
FGF22 binding – binders of human FGF22 protein, primary screen, FGF22 synaptogenesis inhibitor project, biophysical, thermal shift, single point. recombinant FGF22 thermal shift, SYPRO orange fluorescence; percent of sucrose octasulfate shift, DMSO zero. Fibroblast growth factor 22 (Homo sapiens), Q9HCT0. activity (Tm shift, normalised), % at 9.99 µM. 340,000 compounds, 1.5% hits;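 active means mean Tm shift, scaled 0 neutral to 100 positive control, at about 1.3% or above, every replicate too, limit read from the data; inconclusive means no clear call, values can overlap the other calls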
Target sequence (Q9HCT0 whole entry, looked up): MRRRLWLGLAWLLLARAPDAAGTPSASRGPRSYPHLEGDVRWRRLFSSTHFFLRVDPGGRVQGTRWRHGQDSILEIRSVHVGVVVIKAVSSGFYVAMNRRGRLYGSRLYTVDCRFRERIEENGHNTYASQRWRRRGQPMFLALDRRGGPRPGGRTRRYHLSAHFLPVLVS
EWS-Fli block – EWS/Fli-driven NR0B1 reporter inhibitors, primary screen, A673 cells, NR0B1 luciferase, luminescence, MLPCN library | 350,000 compounds, 0.67% hits | inhibition, % at 12.6 µM | viability-normalised;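 active means mean inhibition of at least 50% after viability correction, with every replicate also passing that limit; inconclusive means mean reaches 50% but only one of two replicates passes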;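 further: firefly luciferase signal divided by Alamar Blue viability fluorescence both relative to DMSO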
PGC1a acetyl inh – inhibitors of PGC1a acetylation signal, primary screen, cell-based, U2OS, AlphaScreen, inhibitor mode; AlphaScreen anti-acetyl-lysine; with virally co-expressed GCN5 acetyltransferase; inhibition, % at 15.6 µM; 350,000 compounds, 0.17% hits;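 active means every replicate shows inhibition of at least 40%; inconclusive means mean inhibition at least 40% but some replicate below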
PAX8 reporter – inhibitors of PAX8-driven TPO luciferase reporter, primary screen, RMG-I cells, single concentration. inhibition, % at 12.6 µM. AID 652154, 2013. SteadyGlo, 24 h. 360,000 compounds, 1.2% hits;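 active means mean replicate inhibition at least 60% with every replicate also reaching 60%; inconclusive means only one of the two criteria is met; inactive means mean below 60% and not all replicates reaching 60%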;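 further: luciferase light reporting Pax8 driven TPO promoter activity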
HIV Env fusion – inhibitors of HIV-1 Env-driven cell-cell fusion, primary screen, HeLa-JRFL effector, CEM21 target cells, luciferase; 360,000 compounds, 1.1% hits; inhibition, % at 12.3 µM; AID 651610, 2012;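 active means mean replicate inhibition score of at least 50 and every replicate individually at or above 50; inconclusive means only one of the two criteria met; inactive means mean below 50 and not all replicates reaching 50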
Of the large screens only hits and unclear results are named; the others gave an inactive call; [ ] = remark or other dose.

CCCCN1CC(=O)N2[C@H]3c4cc(C)ccc4OC[C@@H]3[C@H](c3ccccc3)[C@]2(C)C1=O	none (no result: PGC1a acetyl inh, HIV Env fusion)
Cc1ccc(C(C)C)c(OCc2nn(CC(=O)c3ccc(Cl)cc3)c3[n+]2CCCCC3)c1	EWS-Fli block inconclusive, PAX8 reporter 66
CC(c1ccccc1)n1c(SCC(=O)N2CC(=O)Nc3ccccc32)nc2ccccc2c1=O (centres undefined)	none (no result: FGF22 binding, EWS-Fli block, PGC1a acetyl inh)
Cc1ccc(S(=O)(=O)Nc2cccc(-c3ccc4nncn4n3)c2)cc1	EWS-Fli block 57
COc1ccc(S(=O)(=O)N(C)C[C@@H]2Oc3ccc(NC(=O)CCN4CCOCC4)cc3CC(=O)N([C@@H](C)CO)C[C@H]2C)cc1	none
CCCCOC(=O)c1[nH]c2c(c1C)C(=O)CC(c1cc(OC)c(OC)c(OC)c1)C2 (centres undefined)	HIV Env fusion 64 (no result: PGC1a acetyl inh)
CCCNC(=O)N(C)C[C@H]1Oc2cc(C#CC3CC3)ccc2S(=O)(=O)N([C@H](C)CO)C[C@H]1C	none (no result: FN deposition inh, PAX8 reporter)
CC(C)C[C@H](NC(=O)c1[nH]cnc1C(=O)N[C@@H](Cc1ccccc1)C(=O)OCc1ccccc1)C(=O)OC(C)(C)C	none
CO[C@@H]1CN(C)C(=O)c2cc(NC(=O)c3cnccn3)ccc2OC[C@H](C)N(CC2CC2)C[C@H]1C	none (no result: PAX8 reporter, HIV Env fusion)
COc1ccc(/C=N/NC(=S)Nc2cccc(C(=O)O)c2)cc1	none (no result: FGF22 binding, PGC1a acetyl inh)
Cc1ccc(S(=O)(=O)Nc2ccc3c(c2)C(=O)N([C@@H](C)CO)C[C@@H](C)[C@H](CN(C)S(=O)(=O)c2cn(C)cn2)O3)cc1	none (no result: FN deposition inh)
CNC[C@H]1Oc2ccc(NC(=O)NC3CCCCC3)cc2CC(=O)N([C@@H](C)CO)C[C@H]1C	none
CN(C)C(=O)[C@@H]1[C@@H](CO)[C@@H]2Cn3c(ccc(-c4ccncc4)c3=O)[C@@H]2N1Cc1ccccc1F	none (no result: FN deposition inh, PGC1a acetyl inh, HIV Env fusion)
C[C@H](CO)N1C[C@H](C)[C@H](CN(C)S(=O)(=O)c2ccc(F)cc2)Oc2ccc(NC(=O)Nc3cccc4ccccc34)cc2CC1=O	HIV Env fusion 83[16.7 µM] (no result: FN deposition inh)
CC(=O)c1cccc(NC(=O)Nc2cccnc2)c1	PGC1a acetyl inh 50.3, HIV Env fusion inconclusive (no result: FN deposition inh, FGF22 binding, EWS-Fli block, PAX8 reporter)
O=C(C[C@H]1C=C[C@@H](NS(=O)(=O)c2ccc(F)cc2)[C@@H](CO)O1)NCc1ccncn1	none
CSC1SCC2C(=O)N(C)C(C(C)C)C(=O)OCC(NC(=O)c3cnc4ccccc4n3)C(=O)NC(C)C(=O)N(C)C1C(=O)N(C)C(C(C)C)C(=O)OCC(NC(=O)c1cnc3ccccc3n1)C(=O)NC(C)C(=O)N2C (centres undefined)	PGC1a acetyl inh inconclusive, PAX8 reporter 96.8, HIV Env fusion 84.2
CCCCCCCCN1C(=O)[C@@H](CC(=O)NCc2ccc(OC)c(OC)c2)C[C@@]2(C(=O)OC)C1=C[C@H](C(C)(C)C)O[C@@H]2C	HIV Env fusion 69.9 (no result: PGC1a acetyl inh)
COc1ccc(NC(=O)c2c(F)cccc2Cl)cc1S(=O)(=O)N1CCOCC1	FGF22 binding 43
CCN1[C@H](C(=O)N(C)C)[C@@H](CO)[C@@H]2Cn3c(ccc(-c4cccc(OC)c4)c3=O)[C@@H]21	none (no result: FN deposition inh, PGC1a acetyl inh, HIV Env fusion)
C[C@@H]1CCCCO[C@H](CN(C)S(C)(=O)=O)[C@@H](C)CN([C@@H](C)CO)C(=O)c2cc(NS(=O)(=O)c3ccc(F)cc3)ccc2O1	none (no result: FN deposition inh)
CC(C)(C)C(=O)/C(=C/c1ccncc1)n1cncn1	PAX8 reporter 70 (no result: PGC1a acetyl inh)
O=C1C2C3C=CC(C4CC34)C2C(=O)N1/N=C/c1c[nH]c2ccccc12 (centres undefined)	PGC1a acetyl inh 106.0
CSc1ncccc1C(=O)OCC(=O)Nc1cccc(S(=O)(=O)N2CCOCC2)c1	FGF22 binding 43 (no result: HIV Env fusion)
O=C(Nc1ccc(F)cc1)N1CCCCN2[C@H](CO)[C@@H](c3ccc(C4=CCCCC4)cc3)[C@H]2C1	EWS-Fli block inconclusive, PAX8 reporter 74 (no result: FN deposition inh, HIV Env fusion)
Cc1ccc(S(=O)(=O)Nc2ccc3c(c2)CC(=O)N([C@@H](C)CO)C[C@@H](C)[C@H](CN(C)Cc2ccc(Cl)c(Cl)c2)O3)cc1	PAX8 reporter 92.0
O=C(C[C@H]1CC[C@H](NC(=O)Nc2ccc3c(c2)OCO3)[C@H](CO)O1)NCc1ccc(F)cc1	none (no result: FN deposition inh)
C[C@@H]1CN([C@H](C)CO)C(=O)c2ccccc2-c2ccccc2CO[C@@H]1CN(C)Cc1ccc2c(c1)OCCN2C	none (no result: FGF22 binding, EWS-Fli block, PGC1a acetyl inh, PAX8 reporter, HIV Env fusion)
C[C@@H]1CN([C@H](C)CO)C(=O)c2cc(NC(=O)Cc3ccccc3)ccc2O[C@@H](C)CCCCO[C@H]1CN(C)Cc1ccc(C(F)(F)F)cc1	PAX8 reporter 79.7, HIV Env fusion 73.2[16.7 µM] (no result: FN deposition inh)
Cc1cn([C@@H](CCCCNC(=O)OC(C)(C)C)C(=O)NCCCCCCCCCCC(=O)N2CCN(C(=O)OC(C)(C)C)CC2)nn1	none (no result: FN deposition inh, FGF22 binding, EWS-Fli block, PAX8 reporter, HIV Env fusion)
CCCn1c(NC(=O)c2ccccc2)nc2ccccc21	none (no result: FN deposition inh, FGF22 binding, EWS-Fli block, PAX8 reporter, HIV Env fusion)
COc1ccc(S(=O)(=O)Nc2ccc3c(c2)C(=O)N([C@H](C)CO)C[C@H](C)[C@H](CN(C)S(=O)(=O)c2ccc(Cl)cc2)OCCCC[C@@H](C)O3)cc1	none
O=C(Cc1ccccc1)c1ccccc1C(=O)N1CCCCC1	PAX8 reporter 107.6
CN(C)C(=O)c1ccc(-c2ccc3c(c2)[C@H]2[C@H](CCN2C(=O)c2ccccn2)[C@H](CO)N3C)cc1	none (no result: HIV Env fusion)
CC(C)(C)c1cc(Cl)c(O)c(NC(=S)NC(=O)c2cccnc2)c1	FN deposition inh 30.3 (no result: PGC1a acetyl inh)
COc1cccc(NC(=O)CCNS(=O)(=O)c2cccc3nsnc23)c1	FGF22 binding 43.8
COc1ccccc1CCC(=O)Nc1ccc(C)cc1Cl	FGF22 binding 43.3 (no result: PGC1a acetyl inh)
Cc1cc(C(=O)N/N=C/c2ccc[nH]2)no1	none (no result: FGF22 binding, EWS-Fli block)
O=C(c1ccncc1)N1CC[C@H]2[C@H](CO)Nc3ccc(-c4ccccc4)cc3[C@H]21	none (no result: HIV Env fusion)
CN1CCN(C(=O)CSc2cc(=O)n(C)c3ccccc23)CC1	FGF22 binding 43.5 (no result: PGC1a acetyl inh)
CC1Cc2cc(S(=O)(=O)N3CCC(C(=O)N(C)Cc4ccco4)CC3)ccc2N1C(=O)C1CCC1 (centres undefined)	PAX8 reporter 61.0 (no result: EWS-Fli block)
C[C@H]1CN([C@@H](C)CO)S(=O)(=O)c2ccc(-c3ccc(C#N)cc3)cc2O[C@H]1CN(C)Cc1cccc(F)c1	none (no result: FN deposition inh)
CCOc1cc(/C=N/NC(=O)COc2nc(C)cc(COC)c2C#N)ccc1O	none
NC(=O)[C@H]1[C@@H]2C(=O)O[C@@H](c3ccccc3)[C@@H](c3ccccc3)N2[C@@H](c2ccccc2OCCO)[C@]12C(=O)Nc1ccc(C#CC3(O)CCCCCC3)cc12	PAX8 reporter 103.1 (no result: FN deposition inh)
O=C(Nc1cccc(C(F)(F)F)c1)c1ccc(Cn2cc(Br)cn2)o1	HIV Env fusion 79 (no result: FN deposition inh, FGF22 binding, EWS-Fli block, PAX8 reporter)

Bioassay records (PubChem)
